{"source": "ChEMBL document CHEMBL4814057", "about": "“4-4-(Anilinomethyl)-3-[4-(trifluoromethyl)phenyl]-1H-pyrazol-1-ylbenzoic acid derivatives as potent anti-gram-positive bacterial agents” (Eur J Med Chem, 2021)", "key": {"Enterococcus faecalis [1]": {"system": "Enterococcus faecalis", "assay": "Antibiofilm activity against Enterococcus faecalis ATCC 29212 assessed as inhibition of biofilm formation at 2 times MIC after 24 hrs by crystal violet staining based assay relative to control", "format": "functional", "set-up": "scale not given: the % may be the effect or the level left", "how_it_was_run": "(§1)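 Overnight culture brought to 0.5 McFarland in PBS, diluted 1:100 in CAMHB with 1% glucose. Inhibition: cells plus compound (in DMSO) at 2x, 1x, 0.5xMIC, 24 h at 35 °C, triplicate. Destruction: 24 h biofilm grown without drug, washed, fresh medium with compound, further 24 h. Then washed, dried, 0.1% crystal violet, solubilized in 33% acetic acid, OD 620 nm. Controls are DMSO-only and broth-only wells.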"}, "Enterococcus faecalis [2]": {"system": "Enterococcus faecalis", "assay": "Antibiofilm activity against Enterococcus faecalis ATCC 29212 assessed as destruction of biofilm formation at 1 times MIC after 24 hrs by crystal violet staining based assay relative to control", "format": "functional", "how_it_was_run": "as §1"}, "[3]": {"assay": "Toxicity in CD1 mouse assessed as effect on total protein level at 50 mg/kg, ip administered as single dose measured after 24 hrs", "format": "organism-based", "settings": "in vivo", "how_it_was_run": "(§2)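 Male CD-1 mice, 8 weeks, 32–37 g, n = 10 per dose. Single IP injection at 5, 20 or 50 mg/kg in 0.9% saline, filter-sterilized; saline vehicle group. Blood taken by cardiac puncture 24 h later. 14 plasma markers measured on a chemistry panel, reported as mean ± SE. Toxicity judged by significance versus controls, normal ranges, dose-dependence and consistency across organ markers.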"}, "Staphylococcus aureus [4]": {"system": "Staphylococcus aureus", "assay": "Antibacterial activity against methicillin resistant Staphylococcus aureus ATCC 700699 persisters assessed as reduction in viability at 4 times MIC measured within 4 hrs by colony counting method", "format": "functional", "settings": "time hrs <=4", "how_it_was_run": "(§3)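 Stationary-phase S. aureus from overnight CAMHB culture (35 °C, 200 rpm), washed thrice in PBS, diluted to ~5 × 10^8 CFU/ml. Incubated with antibiotic at 35 °C, 200 rpm. Aliquots taken at set times, washed, serially diluted in PBS, drop-plated (6 × 6) on TSA with 5% sheep blood. Colonies counted after 18–20 h at 35 °C. Triplicates.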"}, "Bacillus subtilis": {"system": "Bacillus subtilis", "assay": "Antimicrobial activity against Bacillus subtilis ATCC 6623 assessed as bacterial growth inhibitions by CLSI protocol based microdilution method", "format": "functional", "how_it_was_run": "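Broth microdilution starting at 50 µg/ml with 2-fold serial dilutions; run in triplicate.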"}, "[5]": {"assay": "Selectivity index, ratio of IC50 for cytotoxicity against human HEK-293T cells to MIC of antimicrobial activity against methicillin-susceptible Staphylococcus aureus ATCC 25923", "format": "toxicity, cell-based", "settings": "read-out: Selectivity Index"}, "[6]": {"assay": "Toxicity in CD1 mouse assessed as effect on globulin level at 50 mg/kg, ip administered as single dose measured after 24 hrs", "format": "organism-based", "settings": "in vivo", "how_it_was_run": "as §2"}, "Staphylococcus aureus [7]": {"system": "Staphylococcus aureus", "assay": "Antimicrobial activity against antibiotic-resistant Staphylococcus aureus BM-2312 assessed as bacterial growth inhibitions by CLSI protocol based microdilution method", "format": "functional"}, "[8]": {"assay": "Toxicity in CD1 mouse assessed as effect on alkaline phosphatase level in blood at 50 mg/kg, ip administered as single dose measured after 24 hrs", "format": "organism-based", "settings": "in vivo", "how_it_was_run": "as §2"}, "Staphylococcus aureus [9]": {"system": "Staphylococcus aureus", "assay": "Antimicrobial activity against Staphylococcus aureus ATCC 29213 assessed as inhibition of cell wall synthesis at 4 to 8 times MIC measured by liquid scintillation counter", "format": "functional", "how_it_was_run": "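Early-exponential cells resuspended in M9 minimal medium, drug (40x stock) in triplicate, 30 min pre-incubation at 37 °C. [14C]N-acetylglucosamine 0.4 µCi/reaction for 45 min at 37 °C. Stopped with 8% SDS, heated 95 °C 30 min, spotted on nitrocellulose, washed with 0.1% SDS, then scintillation counted.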"}, "Staphylococcus aureus [10]": {"system": "Staphylococcus aureus", "assay": "Inhibition of lipid synthesis in Staphylococcus aureus ATCC 29213 at 4 times MIC measured by liquid scintillation counter", "format": "functional", "how_it_was_run": "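Early-exponential cells in CAMHBII with drug in triplicate. Lipids extracted with chloroform/water, centrifuged, organic phase dried, then scintillation counted.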"}, "Enterococcus faecium [11]": {"system": "Enterococcus faecium", "assay": "Antimicrobial activity against vancomycin-resistant Enterococcus faecium clinical isolate 1100440 by CLSI-based broth microdilution assay", "format": "functional"}, "Enterococcus faecium [12]": {"system": "Enterococcus faecium", "assay": "Antimicrobial activity against vancomycin-resistant Enterococcus faecium clinical isolate 1091563 by CLSI-based broth microdilution assay", "format": "functional"}, "[13]": {"assay": "Toxicity in CD1 mouse assessed as effect on sodium level at 50 mg/kg, ip administered as single dose measured after 24 hrs", "format": "organism-based", "settings": "in vivo", "how_it_was_run": "as §2"}, "Enterococcus faecium [14]": {"system": "Enterococcus faecium", "assay": "Antimicrobial activity against vancomycin-resistant Enterococcus faecium clinical isolate 1091720 by CLSI-based broth microdilution assay", "format": "functional"}, "Staphylococcus aureus [15]": {"system": "Staphylococcus aureus", "assay": "Antibacterial activity against methicillin resistant Staphylococcus aureus ATCC 700699 persisters assessed as reduction in viability at 8 times MIC measured within 4 hrs by colony counting method", "format": "functional", "settings": "time hrs <=4", "how_it_was_run": "as §3"}, "Enterococcus faecalis [16]": {"system": "Enterococcus faecalis", "assay": "Antibiofilm activity against Enterococcus faecalis ATCC 29212 assessed as inhibition of biofilm formation at 0.5 times MIC after 24 hrs by crystal violet staining based assay relative to control", "format": "functional", "set-up": "scale not given: the % may be the effect or the level left", "how_it_was_run": "as §1"}, "Enterococcus faecalis [17]": {"system": "Enterococcus faecalis", "assay": "Antibiofilm activity against Enterococcus faecalis ATCC 29212 assessed as inhibition of biofilm formation at 0.5 times MIC after 24 hrs by crystal violet staining based assay relative to control"}, "Enterococcus faecalis [18]": {"system": "Enterococcus faecalis", "assay": "Antibiofilm activity against Enterococcus faecalis ATCC 29212 assessed as inhibition of biofilm formation at 2 times MIC after 24 hrs by crystal violet staining based assay relative to control"}, "Enterococcus faecium [19]": {"system": "Enterococcus faecium", "assay": "Antimicrobial activity against vancomycin-resistant Enterococcus faecium clinical isolate 1091282 by CLSI-based broth microdilution assay", "format": "functional"}, "Staphylococcus aureus [20]": {"system": "Staphylococcus aureus", "assay": "Inhibition of RNA synthesis in Staphylococcus aureus ATCC 29213 at 0.25 times MIC measured by liquid scintillation counter", "format": "functional", "how_it_was_run": "(§4)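 Early-exponential cells in CAMHB added to drug (40x stock) in triplicate, with a no-drug control. After 30 min pre-incubation at room temperature, [3H]thymidine 3.0 µCi/tube (DNA) or [3H]uridine 0.5 µCi/tube (RNA) added for 30 min at room temperature. Stopped with cold TCA, precipitate filtered and washed, then scintillation counted.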"}, "Enterococcus faecalis [21]": {"system": "Enterococcus faecalis", "assay": "Antibacterial activity against vancomycin-intermediate Enterococcus faecalis ATCC 29212 assessed as bacterial growth inhibition by measuring fold increase in MIC after14 passages by broth dilution method", "format": "functional, organism-based"}, "[22]": {"assay": "Toxicity in CD1 mouse assessed as effect on phosphorus level at 50 mg/kg, ip administered as single dose measured after 24 hrs", "format": "organism-based", "settings": "in vivo", "how_it_was_run": "as §2"}, "[23]": {"assay": "Toxicity in CD1 mouse assessed as effect on blood urea nitrogen level at 50 mg/kg, ip administered as single dose measured after 24 hrs", "format": "organism-based", "settings": "in vivo", "how_it_was_run": "as §2"}, "[24]": {"assay": "Toxicity in CD1 mouse assessed as effect on creatine level at 50 mg/kg, ip administered as single dose measured after 24 hrs", "format": "organism-based", "settings": "in vivo", "how_it_was_run": "as §2"}, "Staphylococcus aureus [25]": {"system": "Staphylococcus aureus", "assay": "Inhibition of RNA synthesis in Staphylococcus aureus ATCC 29213 at 4 times MIC measured by liquid scintillation counter", "format": "functional", "how_it_was_run": "as §4"}, "Enterococcus faecium [26]": {"system": "Enterococcus faecium", "assay": "Antimicrobial activity against vancomycin-resistant Enterococcus faecium ATCC 700221 assessed as bacterial growth inhibitions by CLSI protocol based microdilution method", "format": "functional"}, "Staphylococcus aureus [27]": {"system": "Staphylococcus aureus", "assay": "Antibacterial activity against methicillin resistant Staphylococcus aureus ATCC 700699 persisters assessed as reduction in viability at 16 times MIC by colony counting method", "format": "functional, organism-based", "how_it_was_run": "as §3"}, "Staphylococcus aureus [28]": {"system": "Staphylococcus aureus", "assay": "Antimicrobial activity against methicillin-susceptible Staphylococcus aureus ATCC 25923 assessed as bacterial growth inhibitions by CLSI protocol based microdilution method", "format": "functional"}}, "note": "The source made the active and inactive calls. The calls are words filed in the database; no cut-off is given here."}
{"smiles": "O=C(O)c1ccc(-n2cc(CNc3cc(F)cc(C(F)(F)F)c3)c(-c3ccc(C(F)(F)F)cc3)n2)cc1", "values": [{"measurement": "Activity", "setting": "Enterococcus faecalis [1]", "value": 90, "unit": "%"}, {"measurement": "Activity", "setting": "Enterococcus faecalis [2]", "value": 75, "unit": "%"}, {"measurement": "Activity", "setting": "[3]", "value": "Non-Toxic"}, {"measurement": "Activity", "setting": "Staphylococcus aureus [4]", "value": 2, "unit": "log10CFU/ml"}, {"measurement": "MIC", "setting": "Bacillus subtilis", "value": 0.78, "unit": "µg/mL"}, {"measurement": "selectivity ratio", "setting": "[5]", "value": 13}, {"measurement": "Activity", "setting": "[6]", "value": "Non-Toxic"}, {"measurement": "MIC", "setting": "Staphylococcus aureus [7]", "value": 0.78, "unit": "µg/mL"}, {"measurement": "Activity", "setting": "[8]", "value": "Non-Toxic"}, {"measurement": "inhibition (INH)", "setting": "Staphylococcus aureus [9]", "value": ">80", "unit": "%"}, {"measurement": "inhibition (INH)", "setting": "Staphylococcus aureus [10]", "value": 100, "unit": "%"}, {"measurement": "MIC", "setting": "Enterococcus faecium [11]", "value": 4, "unit": "µg/mL"}, {"measurement": "MIC", "setting": "Enterococcus faecium [12]", "value": 4, "unit": "µg/mL"}, {"measurement": "Activity", "setting": "[13]", "value": "Non-Toxic"}, {"measurement": "MIC", "setting": "Enterococcus faecium [14]", "value": 4, "unit": "µg/mL"}, {"measurement": "Activity", "setting": "Staphylococcus aureus [15]", "value": 3, "unit": "log10CFU/ml"}, {"measurement": "Activity", "setting": "Enterococcus faecalis [16]", "value": 75, "unit": "%"}, {"measurement": "inhibition", "setting": "Enterococcus faecalis [17]", "value": "Active"}, {"measurement": "inhibition (INH)", "setting": "Enterococcus faecalis [18]", "value": 90, "unit": "%"}, {"measurement": "MIC", "setting": "Enterococcus faecium [19]", "value": 2, "unit": "µg/mL"}, {"measurement": "inhibition (INH)", "setting": "Staphylococcus aureus [20]", "value": 15.5, "unit": "%"}, {"measurement": "Activity", "setting": "Enterococcus faecalis [21]", "value": "inactive"}, {"measurement": "Activity", "setting": "[22]", "value": "Non-Toxic"}, {"measurement": "Activity", "setting": "[23]", "value": "Non-Toxic"}, {"measurement": "Activity", "setting": "[24]", "value": "Non-Toxic"}, {"measurement": "inhibition (INH)", "setting": "Staphylococcus aureus [25]", "value": 98, "unit": "%"}, {"measurement": "MIC", "setting": "Enterococcus faecium [26]", "value": 0.78, "unit": "µg/mL"}, {"measurement": "Activity", "setting": "Staphylococcus aureus [27]", "value": "Active"}, {"measurement": "MIC", "setting": "Staphylococcus aureus [28]", "value": 0.39, "unit": "µg/mL"}]}
